Experimental data published in ChEMBL document CHEMBL1671856, “Chemical target validation studies of aminopeptidase in malaria parasites using alpha-aminoalkylphosphonate and phosphonopeptide inhibitors” (Antimicrob Agents Chemother, 2008).

Experiments:
Plasmodium falciparum [1] = assay: Antimalarial activity against Plasmodium falciparum 3D7 infected in O-positive human erythrocytes after 72 hrs; format: functional, organism-based; conditions: 3D7, 72 h
Outline: (§1)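 Asynchronous asexual blood-stage P. falciparum 3D7 were cultured in O+ erythrocytes and exposed to compounds for 72 h. Growth was read by the spectrophotometric parasite lactate dehydrogenase absorbance assay. IC50 values were determined graphically from dose-response curves.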

Plasmodium falciparum [2] = assay: Antimalarial activity against Plasmodium falciparum 3D7 infected in O-positive human erythrocytes assessed as growth inhibition by LDH assay; format: functional; outline: as §1
[3] = target: T1, Leucine aminopeptidase (Plasmodium falciparum 3D7) (UniProt Q8IL11); assay: Inhibition of leucyl aminopeptidase activity in Plasmodium falciparum 3D7 at 10 uM using Leu-AMC as a substrate by spectrophotometer
T1 sequence (whole entry): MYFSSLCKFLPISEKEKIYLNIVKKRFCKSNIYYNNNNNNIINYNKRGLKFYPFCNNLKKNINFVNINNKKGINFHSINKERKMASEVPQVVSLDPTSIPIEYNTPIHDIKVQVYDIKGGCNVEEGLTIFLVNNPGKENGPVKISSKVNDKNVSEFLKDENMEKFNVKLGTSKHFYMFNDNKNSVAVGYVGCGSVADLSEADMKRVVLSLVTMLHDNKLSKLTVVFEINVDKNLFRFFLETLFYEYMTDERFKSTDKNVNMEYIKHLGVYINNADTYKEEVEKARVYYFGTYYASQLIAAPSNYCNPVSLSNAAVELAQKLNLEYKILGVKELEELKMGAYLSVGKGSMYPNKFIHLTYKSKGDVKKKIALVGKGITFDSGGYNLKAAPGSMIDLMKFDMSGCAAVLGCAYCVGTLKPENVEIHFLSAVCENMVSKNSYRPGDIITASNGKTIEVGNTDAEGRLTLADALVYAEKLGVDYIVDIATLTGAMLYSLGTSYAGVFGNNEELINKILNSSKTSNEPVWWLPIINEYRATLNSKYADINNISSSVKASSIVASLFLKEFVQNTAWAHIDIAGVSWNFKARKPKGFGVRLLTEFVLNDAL
Outline: (§2)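 Cytosolic extract came from free parasites released from infected erythrocytes, then three freeze-thaw cycles and centrifugation at 12,000 x g, 4°C, 20 min. Extract (25 µg/ml final) was preincubated with 0.1 or 10 µM inhibitor in 50 mM Tris-Cl pH 8.0, with or without 1 mM CoCl2, for 15 min at 37°C. Leu-AMC or Ala-AMC (10 µM final) was added. AMC release was read over 30 min (ex 370/em 440 nm).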

Aminopeptidase N = target: T2, Aminopeptidase N (Sus scrofa, UniProt P15145); assay: Inhibition of pig kidney microsomal aminopeptidase N
T2 sequence (P15145 whole entry): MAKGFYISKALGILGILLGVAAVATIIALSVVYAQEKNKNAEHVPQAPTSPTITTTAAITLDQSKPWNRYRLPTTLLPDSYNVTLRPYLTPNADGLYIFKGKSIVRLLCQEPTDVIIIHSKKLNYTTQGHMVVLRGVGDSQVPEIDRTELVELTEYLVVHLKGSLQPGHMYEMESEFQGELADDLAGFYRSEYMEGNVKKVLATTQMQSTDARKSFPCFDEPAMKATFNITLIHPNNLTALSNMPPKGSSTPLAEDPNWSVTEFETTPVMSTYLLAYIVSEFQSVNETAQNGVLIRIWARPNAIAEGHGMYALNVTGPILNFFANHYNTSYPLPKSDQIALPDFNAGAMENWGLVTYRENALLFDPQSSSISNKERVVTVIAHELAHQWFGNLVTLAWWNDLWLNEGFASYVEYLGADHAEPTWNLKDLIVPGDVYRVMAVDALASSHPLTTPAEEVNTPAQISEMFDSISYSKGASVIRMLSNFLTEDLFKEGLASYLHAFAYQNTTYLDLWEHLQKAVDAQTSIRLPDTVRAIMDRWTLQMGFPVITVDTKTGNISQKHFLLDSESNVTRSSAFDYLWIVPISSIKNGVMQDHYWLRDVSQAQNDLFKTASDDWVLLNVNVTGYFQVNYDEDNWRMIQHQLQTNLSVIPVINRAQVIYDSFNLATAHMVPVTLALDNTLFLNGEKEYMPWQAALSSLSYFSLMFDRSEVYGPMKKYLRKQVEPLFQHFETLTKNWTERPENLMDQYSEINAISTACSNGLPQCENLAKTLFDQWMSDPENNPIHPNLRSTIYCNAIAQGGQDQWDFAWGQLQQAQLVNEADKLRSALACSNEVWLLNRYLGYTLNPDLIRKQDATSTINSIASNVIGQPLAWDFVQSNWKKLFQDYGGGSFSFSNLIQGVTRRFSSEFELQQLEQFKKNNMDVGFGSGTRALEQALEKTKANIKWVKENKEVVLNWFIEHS

Plasmodium falciparum [4] = assay: Inhibition of alanyl aminopeptidase activity in Plasmodium falciparum 3D7 at 10 uM using Ala-AMC as a substrate by spectrophotometer; outline: as §2
[5] = target: T1, Leucine aminopeptidase (Plasmodium falciparum 3D7); assay: Inhibition of leucyl aminopeptidase activity in Plasmodium falciparum 3D7 at 0.1 uM using Leu-AMC as a substrate by spectrophotometer; outline: as §2
Plasmodium falciparum [6] = assay: Inhibition of alanyl aminopeptidase activity in Plasmodium falciparum 3D7 at 0.1 uM using Ala-AMC as a substrate by spectrophotometer; outline: as §2
[7] = target: T1, Leucine aminopeptidase (Plasmodium falciparum 3D7); assay: Inhibition of leucyl aminopeptidase activity in Plasmodium falciparum 3D7 at 0.1 uM using Leu-AMC as a substrate by spectrophotometer in presence of 1 mM CoCl2
[8] = target: T1, Leucine aminopeptidase (Plasmodium falciparum 3D7); assay: Inhibition of leucyl aminopeptidase activity in Plasmodium falciparum 3D7 at 10 uM using Leu-AMC as a substrate by spectrophotometer in presence of 1 mM CoCl2
[9] = Inhibition of porcine kidney leucyl aminopeptidase; set-up: species or system Sus scrofa
[10] = target: T1, Leucine aminopeptidase (Plasmodium falciparum 3D7); assay: Inhibition of leucyl aminopeptidase activity in Plasmodium falciparum 3D7 harboring tPfAP-M17 gene at 0.1 uM using Leu-AMC as a substrate by spectrophotometer in presence of 1 mM CoCl2

SMILES	IC50 (Plasmodium falciparum [1])	inhibition (INH) (Plasmodium falciparum [2])	inhibition [3]	other results
CCC(C)C(N)P(=O)(O)O (stereo in doubt; D28) [listing 1 of 2 here]	> 256 µM	22%		
CCC(C)C(N)P(=O)(O)O (stereo in doubt; D28) [listing 2 of 2 here]			9%	
NC(c1ccc2ccccc2c1)C(O)P(=O)(O)O (stereo unspecified)	> 128 µM	11%	17%	
Cl.NC(Cc1ccccc1)C(=O)NCCC(O)P(=O)(O)O (stereo unspecified)	> 256 µM	10%	9%	
CCC(C)C(N)C(O)P(=O)(O)O (stereo unspecified)	> 256 µM	1%	5%	
CC(C)C[C@@H](N)P(=O)(O)O	> 256 µM	1%	2%	Ki (Aminopeptidase N): 53 µM
COc1ccc(C(N)P(=O)(O)O)cc1OC (racemic)	53 µM		71%	inhibition at 10 µM (Plasmodium falciparum [4]): 76%; inhibition [5]: 6%; inhibition at 0.1 µM (Plasmodium falciparum [6]): 0%; inhibition [7]: 20%; inhibition [8]: 70%
NC(c1ccccc1)C(O)P(=O)(O)O (stereo unspecified)	> 256 µM	0%	5%	
CCC(C)C(N)P(=O)(O)O (stereo in doubt; D29) [listing 1 of 2 here]		0%		
NC(c1ccc(O)c(O)c1)P(=O)(O)O (racemic)	> 256 µM	5%	7%	
NC(c1cccc(O)c1)P(=O)(O)O (racemic)	> 256 µM	34%	6%	
CCC(C)C(N)P(=O)(O)O (stereo in doubt; D29) [listing 2 of 2 here]			9%	
N[C@H](C1CCCCC1)P(=O)(O)O	> 256 µM	7%	8%	Ki [9]: 6.96 µM; Ki (Aminopeptidase N): > 2000 µM
CCCC(C)C(N)P(=O)(O)O (stereo in doubt; D30) [listing 1 of 2 here]			11%	
NC(CCc1ccccc1)P(=O)(O)Oc1ccccc1 (racemic)	25 µM		90%	inhibition at 10 µM (Plasmodium falciparum [4]): 92%; inhibition [5]: 8%; inhibition at 0.1 µM (Plasmodium falciparum [6]): 12%; inhibition [7]: 19%; inhibition [8]: 73%
CCCCC(CC)C(N)P(=O)(O)O (stereo in doubt; D33) [listing 1 of 2 here]	> 256 µM	17%		
CC(C)C(NC(=O)C(N)Cc1ccccc1)P(=O)(O)O (stereo unspecified)	> 256 µM	7%	12%	
CCC(CC)[C@@H](N)P(=O)(O)O	> 256 µM	0%	6%	
COc1ccc(C(N)P(=O)(O)O)cc1O (racemic)	65 µM		39%	inhibition at 10 µM (Plasmodium falciparum [4]): 43%; inhibition [5]: 5%; inhibition at 0.1 µM (Plasmodium falciparum [6]): 0%; inhibition [7]: 46%; inhibition [8]: 71%
CC(C)C[C@H](NC(=O)[C@@H](O)[C@H](N)Cc1ccccc1)C(=O)O [UBENIMEX]			98%	inhibition at 10 µM (Plasmodium falciparum [4]): 97%; inhibition [5]: 33%; inhibition at 0.1 µM (Plasmodium falciparum [6]): 29%; inhibition [10]: 47%; inhibition [7]: 6%; inhibition [8]: 93%

SMILES	IC50 (Plasmodium falciparum [1])	inhibition (INH) (Plasmodium falciparum [2])	inhibition [3]	other results
CCCC(C)C(N)P(=O)(O)O (stereo in doubt; D30) [listing 2 of 2 here]	> 256 µM	14%		
NC(CC1CCCC1)P(=O)(O)O (racemic)	> 256 µM	17%	37%	
CCCC(C)C(N)P(=O)(O)O (stereo in doubt; D31) [listing 1 of 2 here]		2%		
CCCCC(CC)C(N)P(=O)(O)O (stereo in doubt; D32) [listing 1 of 2 here]			1%	
NC(CCc1ccccc1)P(=O)(O)O (racemic)	22 µM		93%	Ki [9]: 0.14 µM; inhibition at 10 µM (Plasmodium falciparum [4]): 95%; inhibition [5]: 15%; inhibition at 0.1 µM (Plasmodium falciparum [6]): 15%; inhibition [10]: 27%; inhibition [7]: 41%; inhibition [8]: 92%
CCCCC(CC)C(N)P(=O)(O)O (stereo in doubt; D33) [listing 2 of 2 here]			11%	
NC(c1ccc(O)cc1)P(=O)(O)O (racemic)	> 256 µM	14%	8%	
NC(Cc1ccc(O)cc1)P(=O)(O)O (racemic)	> 256 µM	1%	8%	
CCCCC(CC)C(N)P(=O)(O)O (stereo in doubt; D32) [listing 2 of 2 here]		0%		
CC(CCNC(=O)C(N)Cc1ccccc1)P(=O)(O)O (stereo unspecified)	135 µM		4%	inhibition at 10 µM (Plasmodium falciparum [4]): 0%; inhibition [5]: 0%; inhibition at 0.1 µM (Plasmodium falciparum [6]): 0%; inhibition [7]: 1%; inhibition [8]: 0%
CC(C)C[C@H](N)P(=O)(O)O [LEUCINE PHOSPHONIC ACID]	> 128 µM	30%	15%	inhibition at 10 µM (Plasmodium falciparum [4]): 24%; inhibition [5]: 0%; inhibition at 0.1 µM (Plasmodium falciparum [6]): 0%; inhibition [7]: 9%; inhibition [8]: 52%
CCC(CC)[C@H](N)P(=O)(O)O	> 256 µM	15%	10%	
N[C@@H](C1CCCCC1)P(=O)(O)O	54 µM		12%	Ki [9]: 7.89 µM; inhibition at 10 µM (Plasmodium falciparum [4]): 8%; inhibition [5]: 0%; inhibition at 0.1 µM (Plasmodium falciparum [6]): 2%; Ki (Aminopeptidase N): 161 µM; inhibition [7]: 50%; inhibition [8]: 67%
CCCC(C)C(N)P(=O)(O)O (stereo in doubt; D31) [listing 2 of 2 here]			3%	
NC(C1CCC1)P(=O)(O)O (racemic)	> 256 µM	8%	6%	
COc1ccc(C(N)P(=O)(O)O)cc1 (racemic)	57 µM		43%	inhibition at 10 µM (Plasmodium falciparum [4]): 52%; inhibition [5]: 2%; inhibition at 0.1 µM (Plasmodium falciparum [6]): 2%; inhibition [7]: 38%; inhibition [8]: 73%
NC(C1CC1)P(=O)(O)O (racemic)	> 256 µM	0%	6%	
CC(C)C[C@H](N)[C@@H](N)P(=O)(O)O	> 256 µM	14%	6%	
NC(CC1CCCCC1)P(=O)(O)O (racemic)	119 µM		27%	Ki [9]: 0.75 µM; inhibition at 10 µM (Plasmodium falciparum [4]): 20%; inhibition [5]: 3%; inhibition at 0.1 µM (Plasmodium falciparum [6]): 0%; Ki (Aminopeptidase N): 54.7 µM; inhibition [7]: 21%; inhibition [8]: 69%
